UCH37 inh: blocks the human deubiquitinase UCH37. 330,000 tested, 0.33% active. Q9Y5K5. purified proteasome/UCH37, Ub-AMC cleavage fluorescence. AID 588478. inhibition, % (concentration not given with the values);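 active = mean inhibition over replicate wells above about 20%, limit read from the data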;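 also: 0% = compound-free wells with enzyme and 100% = wells lacking proteasome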
Target sequence (Q9Y5K5 whole entry, looked up): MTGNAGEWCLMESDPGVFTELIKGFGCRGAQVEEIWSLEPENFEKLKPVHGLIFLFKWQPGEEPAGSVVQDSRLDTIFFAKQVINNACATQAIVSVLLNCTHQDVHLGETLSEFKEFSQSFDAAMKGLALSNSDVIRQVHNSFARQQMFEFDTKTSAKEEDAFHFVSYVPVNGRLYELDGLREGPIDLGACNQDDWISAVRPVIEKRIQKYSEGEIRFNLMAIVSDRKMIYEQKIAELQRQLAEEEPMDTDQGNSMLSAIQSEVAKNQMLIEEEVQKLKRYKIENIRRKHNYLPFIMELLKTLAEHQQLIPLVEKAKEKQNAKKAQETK
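Schedule: 30 min plus 25 min, room temperature / Material: human UCH37 within purified proteasomes / Technique: AMC fluorescence intensity at 355/460 nm / Buffer or medium: pH 7.4 Tris-HCl (50 mM) with ovalbumin, ATP-MgCl2, DTT / Controls: wells without proteasome as full block, compound-free enzyme plus substrate as uninhibited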
PAFAH1B3 inh: PAFAH1B3 (human) inhibition | inhibition, % at 3.39 µM | Q15102 | recombinant PAFAH1B3, FP-rhodamine probe, fluorescence polarization | 340,000 tested, 0.28% active;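 active = inhibition above the screen-wide average of all tested compounds plus 3 SD, cut at about 25% in these data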;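 also: 0% = enzyme with DMSO only and 100% = wells lacking PAFAH1B3 protein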
GRIN3A LBD mod: modulators (binders) of human NR3A ligand-binding domain. NR3A LBD differential scanning fluorimetry, Tm shift; 0% = protein alone, 100% = glycine-bound protein. Tm shift relative to glycine control, % at 25 µM. 340,000 tested, 2.5% active;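 active = melting temperature shift of at least 10% of the positive control shift, at one fixed dose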
PAFAH2 inh: inhibitors of human PAFAH2. recombinant PAFAH2, FP-rhodamine activity probe, fluorescence polarization. inhibition, % at 3.39 µM. 340,000 tested, 0.99% active. AID 492956;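 active = inhibition above the mean over all tested compounds plus 3 SD, cut at about 30% in these data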;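 also: inhibitors block probe labeling of enzyme so polarization drops; 0% = enzyme with DMSO and 100% = wells lacking PAFAH2 protein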
PAFAH1B2 FP inh: blocks human PAF acetylhydrolase 1b catalytic subunit 2; P68402; recombinant PAFAH1B2, FP-rhodamine activity probe, fluorescence polarization; inhibition, % at 3.39 µM; 340,000 tested, 1.2% active;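 active = inhibition above the mean of all tested compounds plus 3 SD, cut at about 24% in these data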;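 also: 0% = enzyme with DMSO and 100% = wells lacking PAFAH1B2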
pPAFAH FP inh: inhibitors of human plasma PAF acetylhydrolase (pPAFAH) | 330,000 tested, 1.5% active | recombinant pPAFAH, FP-rhodamine probe fluorescence polarization | Q13093 | inhibition, % at 3.39 µM;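 active = inhibition above the mean inhibition across the screen plus 3 SD, cut at about 25% in these data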;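 also: inhibitors block binding of the rhodamine activity-based probe so polarization drops; 0% = enzyme with DMSO and 100% = wells lacking pPAFAH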
* = called active by the depositor; . = not tested or not shown. Most compounds without a hit are left out; they make up all but 4.8% or so of the library.

SMILES	UCH37 inh	PAFAH1B3 inh	GRIN3A LBD mod	PAFAH2 inh	PAFAH1B2 FP inh	pPAFAH FP inh
CN(C)c1ccc(C=c2sc3n(c2=O)CCCN=3)cc1	7	.	.	.	.	.
Cc1ccccc1NC(=O)N(O)C1(C#N)CCCCC1	.	2	15*	13	6	.
CCOC(=O)c1ccc(NC(=S)NCCc2ccc(F)cc2)cc1	1	.	24*	.	.	-9
Cc1cccc(CSc2nc3c(c(=O)[nH]2)CCC3)c1	5	-5	1	14	0	20
CCN(CC(=O)Nc1sc2c(c1C#N)CCCC2)Cc1nc2ccccc2c(=O)[nH]1	4	11	1	7	10	0
O=C(COC(=O)c1ccccn1)NC1CCCCC1	1	5	0	7	-1	6
CCCn1c(SCC(N)=O)nc2c(c1=O)C1(CCCC1)Cc1ccccc1-2	-1	4	-12	-8	24	8
Nc1nc(-c2ccco2)cs1	3	10	1	-1	6	8
c1ccc(-c2nc(NCc3cccs3)c3ccccc3n2)cc1	4	-9	18*	-26	-4	-2
Cc1ccc(NS(=O)(=O)c2ccc(C(=O)NNC(=O)c3ccccc3O)cc2)cc1	4	6	10*	2	9	21
COC(=O)C(C(C)=O)C1=C/C(=N\S(=O)(=O)c2ccc(C)cc2)c2ccccc2C1=O (stereo not given)	.	1	-2	4	1	3
CNc1cc([N+](=O)[O-])ccc1N/C=C/C(=O)c1ccc2c(c1)OCO2	6	1	13*	4	2	6
COc1ccccc1NC(=O)CC1S/C(=N/N=C(C)C2CCCCC2)NC1=O (stereo not given)	-1	.	.	.	.	.
O=C(Nc1ccc(Cl)cc1)Nc1nnc(CSCc2ccccc2Cl)s1	2	-6	-5	-13	-1	-5
O=C(CSc1ccc(Cl)cc1)NCc1ccncc1	0	4	-1	-6	29*	5
CC1CCC2(CC1)SCC(=O)N2c1ccccc1 (stereo not given)	-1	8	-1	-1	27*	8
COc1cc(/C=N/Nc2snc(SC)c2C#N)ccc1O	.	-2	20*	6	3	23
O=C(/C=C/c1ccccc1Br)c1ccc2c(c1)OCO2	4	14	-2	0	4	4
O=C(NN=Cc1ccccn1)c1ccc(Cl)cc1	3	.	.	.	.	.
Nc1cc(-c2ccc(Br)cc2)nn1S(=O)(=O)c1cccc2nsnc12	4	1	0	2	6	15
